Series [1] is described as follows: Cytotoxicity against mouse RAW264.7 cells assessed as survival rate at 10 uM after 24 hrs by MTT assay. The format is cell-based. Conditions: read-out: Activity. The method in brief: (§1)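 Cells at 1 × 10⁴/well in DMEM + 10% FBS, exposed to compounds for 24 h at 37 °C, 5% CO₂. After PBS washes, MTT (0.5 mg/mL in medium) added for 1 h at 37 °C; formazan dissolved in DMSO, absorbance read at 540 nm. Viability expressed as % of DMSO control; CC₅₀ is the concentration giving 50% loss of mean viability (N = 3).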

Series [2] in a line: Cytotoxicity against mouse RAW264.7 cells assessed as reduction in survival rate after 24 hrs by MTT assay. The format is cell-based. The method in brief:
as §1

Series [3] has as its system RAW264.7. Kind of series: Inhibition of RANKL-induced osteoclastogenesis in mouse RAW264.7 cells assessed as TRAP+ multinucleated cells level at 10 uM incubated for 4 days by TRAP staining assay. The format is functional. Also noted: scale not given: the % may be the effect or the level left. The method in brief: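 Cells plated at 1 × 10³ (96-well) or 5 × 10⁴ (48-well) in α-MEM with 10% FBS, 2 mM […], 100 ng/mL recombinant murine RANKL and compound for 4 days; medium changed on day 2. Fixed in acetone/citrate/formaldehyde for 5 min and TRAP-stained. TRAP⁺ cells with >5 nuclei counted by light microscopy, expressed as % of the RANKL-only group.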

Series [4] relates to RAW264.7. Kind of series: Inhibition of RANKL-induced osteoclastogenesis in mouse RAW264.7 cells assessed as TRAP+ multinucleated cells level incubated for 4 days by TRAP staining assay. The format is functional, cell-based. The note with it: RAW264.7, 96 h. The method in brief: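 RAW264.7 cells in α-MEM with 10% FBS, 2 mM […], 100 ng/mL recombinant soluble murine RANKL and a range of compound concentrations for 4 days, with medium changed on day 2. Cells fixed in acetone/citrate/formaldehyde for 5 min and TRAP-stained. Cells with >5 nuclei counted by light microscopy and expressed as % of RANKL-only; IC50 is 50% inhibition.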

The test system of series [5] is RAW264.7. Kind of series: Inhibition of RANKL-induced osteoclastogenesis in mouse RAW264.7 cells assessed as reduction in TRAP activity incubated for 4 days by TRAP staining assay. The series is classed as functional, cell-based. The note with it: RAW264.7, 96 h. In outline: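 RAW264.7 cells were RANKL-differentiated (100 ng/mL recombinant soluble murine RANKL in α-MEM/10% FBS, compounds at various concentrations, 4 days, medium changed day 2). TRAP activity was read with 2 mg/mL 4-nitrophenyl phosphate in 0.09 M citrate buffer for 15 min at 37 °C, stopped with 0.1 N NaOH. Expressed as % of RANKL-only; IC50 is 50% inhibition.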

The structures appear in SMILES notation. Some results are limits rather than exact numbers.

On to `O=c1oc2ccccc2c(=O)n1-c1ccc(F)cc1F`, for which, in series [1], the viability at 24 h, 10 µM was 88.8%. In series [2], the cytotoxic concentration (CC50) at 24 h is more than 40 µM. Besides, the Activity in series [3] turned out to be 82.5%.

With `O=C(Nc1ccc(Cl)cc1F)c1ccccc1`, the viability at 24 h, 10 µM in series [1] is 105%. Also, the CC50 at 24 h in series [2] was more than 40 µM. In addition, in series [3], the Activity is recorded as 77.9%.

For `COc1ccccc1C(=O)Nc1ccc(F)cc1F`, in series [1], the viability at 24 h, 10 µM turned out to be 108%. Besides, the CC50 at 24 h in series [2] was more than 40 µM. Further, the Activity in series [3] was 89.1%.

Consider `O=C(Nc1ccc(Cl)cc1F)c1ccccc1O`, for which the viability at 24 h, 10 µM in series [1] stood at 93%. Also, the CC50 at 24 h in series [2] amounted to 23.2 µM. Also, in series [3], the Activity stood at 49.4%. In addition, the results for the half-maximal inhibitory concentration (IC50) in series [4] and in series [5] were 10 µM and 12.5 µM, respectively.

On to `COc1ccc(C(=O)Nc2ccc(I)cc2F)c(OCc2ccc(F)cc2F)c1`, for which the viability at 24 h, 10 µM in series [1] was 104%. For the same compound, the CC50 at 24 h in series [2] turned out to be 36.8 µM. Further, the Activity in series [3] is 51.3%.

Take `COc1ccc(C(=O)Nc2ccc(I)cc2F)c(O)c1`: the viability at 24 h, 10 µM in series [1] worked out at 94.4%. Also, in series [2], the CC50 at 24 h was 27.6 µM. The Activity in series [3] was 39.4%.

In the case of `COc1ccc(C(=O)Nc2ccc(F)cc2F)c(O)c1`, the viability at 24 h, 10 µM in series [1] was found to be 89.7%. Further, in series [2], the CC50 at 24 h was more than 40 µM. Besides, in series [3], the Activity is on record as 74.9%.

For the compound `O=C(Nc1ccc(I)cc1F)c1ccccc1OCc1ccc(F)cc1F`, the viability at 24 h, 10 µM in series [1] stood at 85%. Also, the CC50 at 24 h in series [2] is 32.6 µM. In addition, in series [3], the Activity is reported as 85.5%.

Turning to `COc1ccc(C(=O)Nc2ccc(I)cc2F)cc1`, the viability at 24 h, 10 µM in series [1] was determined as 91.4%. The CC50 at 24 h in series [2] worked out at 32.8 µM. For the same compound, the Activity in series [3] is reported as 89.3%.

With `O=C(Nc1ccc(I)cc1F)c1ccccc1`, the viability at 24 h, 10 µM in series [1] was found to be 105%. For the same compound, the CC50 at 24 h in series [2] is more than 40 µM. Further, in series [3], the Activity is on record as 76.8%.

On to `O=C(Nc1ccc(F)cc1F)c1ccccc1OCc1ccc(F)cc1F`, for which, in series [1], the viability at 24 h, 10 µM is 101%. Besides, the CC50 at 24 h in series [2] was more than 40 µM. The Activity in series [3] amounted to 97.6%.

Consider `COc1ccc(C(=O)O)c(O)c1` [4-METHOXYSALICYLIC ACID], for which, in series [1], the viability at 24 h, 10 µM was 99.4%. Besides, the CC50 at 24 h in series [2] is more than 40 µM. In addition, the Activity in series [3] is 79.6%.

`COc1ccc(C(=O)Nc2ccc(-c3ccc(Cl)cc3Cl)cc2F)c(O)c1`: the viability at 24 h, 10 µM in series [1] was 102%. Also, the CC50 at 24 h in series [2] is more than 40 µM. Moreover, the Activity in series [3] was found to be 92.5%.

Turning to `COc1ccc(C(=O)Nc2ccc(I)cc2F)c(OC)c1`, the viability at 24 h, 10 µM in series [1] stood at 95%. Also, the CC50 at 24 h in series [2] is more than 40 µM. For the same compound, in series [3], the Activity stood at 92.4%.

Consider `O=C(Nc1ccc(Cl)cc1F)c1ccccc1OCc1ccc(F)cc1F`, for which the viability at 24 h, 10 µM in series [1] was 107%. The half-maximal cytotoxic concentration (CC50) at 24 h in series [2] was more than 40 µM. The Activity in series [3] turned out to be 74.6%.

For the compound `COc1ccc(C(=O)Nc2ccc(-c3ccc(Cl)cc3F)cc2F)c(O)c1`, the viability at 24 h, 10 µM in series [1] came to 44.5%. The Activity in series [3] stood at 60.6%.

Regarding `O=C(Nc1ccc(-c2ccc(F)cc2F)cc1F)c1ccccc1O`, the viability at 24 h, 10 µM in series [1] stood at 102%. Moreover, the CC50 at 24 h in series [2] stood at 28.6 µM. Also, in series [3], the Activity is recorded as 100.1%.

`COc1ccc(C(=O)Nc2ccc(F)cc2F)cc1`: in series [1], the viability at 24 h, 10 µM was found to be 102%. Further, the CC50 at 24 h in series [2] was more than 40 µM. Moreover, the Activity in series [3] was 73.3%.

For the compound `COc1ccc(C(=O)Nc2ccc(F)cc2F)c(OC)c1`, the viability at 24 h, 10 µM in series [1] stood at 102%. Moreover, the CC50 at 24 h in series [2] was more than 40 µM. Moreover, the Activity in series [3] was found to be 93%.

As for `COc1ccc(C(=O)Nc2ccc(Cl)cc2F)c(OCc2ccc(F)cc2F)c1`, the viability at 24 h, 10 µM in series [1] came out at 107%. Moreover, the CC50 at 24 h in series [2] is more than 40 µM. Moreover, in series [3], the Activity is given as 68.7%.

On to `O=C(Nc1ccc(-c2ccc(Cl)cc2Cl)cc1F)c1ccccc1O`, for which the viability at 24 h, 10 µM in series [1] turned out to be 105%. For the same compound, the CC50 at 24 h in series [2] came to 29.8 µM. Besides, the Activity in series [3] stood at 91.2%.

On to `COc1ccc(C(=O)Nc2ccc(Cl)cc2F)cc1`, for which, in series [1], the viability at 24 h, 10 µM was determined as 106%. In series [2], the cytotoxic concentration (CC50) at 24 h was more than 40 µM. Also, the Activity in series [3] was 100.4%.

For `COc1ccc2c(=O)n(-c3ccc(Cl)cc3F)c(=O)oc2c1`, in series [1], the viability at 24 h, 10 µM came out at 100%. Also, the CC50 at 24 h in series [2] was more than 40 µM. Also, the Activity in series [3] stood at 36%.

As for `COc1ccc(C(=O)Nc2ccc(Cl)cc2F)c(OC)c1`, the viability at 24 h, 10 µM in series [1] was found to be 52.9%. In series [2], the CC50 at 24 h is 13.6 µM. For the same compound, the Activity in series [3] turned out to be 60.2%.

On to `COc1ccc2c(=O)n(-c3ccc(F)cc3F)c(=O)oc2c1`, for which, in series [1], the viability at 24 h, 10 µM was found to be 90.9%. In addition, the CC50 at 24 h in series [2] was more than 40 µM. Further, in series [3], the Activity was determined as 67.5%.

On to `COc1ccccc1C(=O)Nc1ccc(I)cc1F`, for which the viability at 24 h, 10 µM in series [1] stood at 95.4%. In addition, the CC50 at 24 h in series [2] is more than 40 µM. Moreover, the Activity in series [3] turned out to be 106.6%.

As to `COc1ccc2c(=O)n(-c3ccc(I)cc3F)c(=O)oc2c1`, the viability at 24 h, 10 µM in series [1] was found to be 103%. In addition, in series [2], the CC50 at 24 h was 30.1 µM. Moreover, the Activity in series [3] came to 44.4%.

For `O=C(Nc1ccc(F)cc1F)c1ccccc1O`, the viability at 24 h, 10 µM in series [1] came to 76.1%. In series [2], the CC50 at 24 h was 38.4 µM. Further, in series [3], the Activity was 85.2%.

Consider `COc1ccc(C(=O)Nc2ccc(F)cc2F)c(OCc2ccc(F)cc2F)c1`, for which the viability at 24 h, 10 µM in series [1] stood at 106%. For the same compound, the CC50 at 24 h in series [2] is more than 40 µM. The Activity in series [3] was found to be 66.2%.

For `O=C(Nc1ccc(I)cc1F)c1ccccc1O`, the viability at 24 h, 10 µM in series [1] was 96.7%. In series [2], the CC50 at 24 h turned out to be 23.3 µM. Besides, the Activity in series [3] is 70.6%.

In the case of `COc1ccccc1C(=O)Nc1ccc(Cl)cc1F`, the viability at 24 h, 10 µM in series [1] is 102%. For the same compound, the CC50 at 24 h in series [2] was more than 40 µM. For the same compound, the Activity in series [3] came out at 86%.

`COc1ccc(C(=O)Nc2ccc(Cl)cc2F)c(O)c1`: in series [1], the viability at 24 h, 10 µM came out at 103%. The CC50 at 24 h in series [2] turned out to be 32.3 µM. Besides, in series [3], the Activity worked out at 23.8%.

`O=C(Nc1ccc(F)cc1F)c1ccccc1`: the viability at 24 h, 10 µM in series [1] was found to be 105%. Further, in series [2], the CC50 at 24 h was more than 40 µM. Also, in series [3], the Activity was 75.2%.

For the compound `COc1ccc(C(=O)Nc2ccc(-c3ccc(F)cc3F)cc2F)c(O)c1`, the viability at 24 h, 10 µM in series [1] came out at 64.5%. Also, the CC50 at 24 h in series [2] was found to be 26.3 µM. Further, in series [3], the Activity came out at 50.1%.

Consider `O=C(O)c1ccccc1O` [SALICYLIC ACID], for which the CC50 at 24 h in series [2] is more than 40 µM.

On to `O=C(Nc1ccc(-c2ccc(Cl)cc2F)cc1F)c1ccccc1O`, for which the viability at 24 h, 10 µM in series [1] stood at 90.9%. The CC50 at 24 h in series [2] was determined as 27.2 µM. The Activity in series [3] turned out to be 84.8%.

Source of the values: ChEMBL document CHEMBL3351250, “Modified salicylanilide and 3-phenyl-2H-benzo[e][1,3]oxazine-2,4(3H)-dione derivatives as novel inhibitors of osteoclast differentiation and bone resorption” (J Med Chem, 2014).
